# ChEMBL document CHEMBL3407388, “Synthesis, anticancer activity and molecular docking studies on a series of heterocyclic trans-cyanocombretastatin analogues as antitubulin agents” (2015)
# How the values were obtained:
# Assay type in all cases: functional
# [1] = tested on: RPMI-8226; assay: Cytotoxicity against human RPMI8226 cells assessed as growth inhibition after 48 hrs by SRB assay; details: RPMI-8226, 48 h
# Outline: (§1)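 NCI 60-cell panel; compounds passing a single-dose screen (10−5 M, 48 h) were tested at five 10-fold dilutions (10−4 to 10−8 M) with 48 h drug exposure. GI50 is the molar concentration giving 50% reduction in net cell growth relative to cell numbers on day 0.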
# [2] = tested on: HCC 2998; assay: Cytotoxicity against human HCC2998 cells assessed as growth inhibition after 48 hrs by SRB assay; details: HCC 2998, 48 h; outline: as §1
# [3] = tested on: DU-145; assay: Cytotoxicity against human DU145 cells assessed as growth inhibition after 48 hrs by SRB assay; details: DU-145, 48 h; outline: as §1
# [4] = tested on: NCI-H23; assay: Cytotoxicity against human NCI-H23 cells assessed as growth inhibition after 48 hrs by SRB assay; details: NCI-H23, 48 h; outline: as §1
# [5] = tested on: K562; assay: Cytotoxicity against human K562 cells assessed as growth inhibition after 48 hrs by SRB assay; details: K562, 48 h; outline: as §1
# [6] = tested on: SF-295; assay: Cytotoxicity against human SF295 cells assessed as growth inhibition after 48 hrs by SRB assay; details: SF-295, 48 h; outline: as §1
# [7] = tested on: HT-29; assay: Cytotoxicity against human HT-29 cells assessed as growth inhibition after 48 hrs by SRB assay; details: HT-29, 48 h; outline: as §1
# [8] = tested on: MDA-MB-231; assay: Cytotoxicity against human MDA-MB-231 cells assessed as growth inhibition after 48 hrs by SRB assay; details: MDA-MB-231, 48 h; outline: as §1
# [9] = tested on: SNB-19; assay: Cytotoxicity against human SNB19 cells assessed as growth inhibition after 48 hrs by SRB assay; details: SNB-19, 48 h; outline: as §1
# [10] = tested on: COLO 205; assay: Cytotoxicity against human COLO205 cells assessed as growth inhibition after 48 hrs by SRB assay; details: COLO 205, 48 h; outline: as §1
# [11] = Cytotoxicity against human UACC62 cells assessed as growth inhibition after 48 hrs by SRB assay; details: UACC-62, 48 h
# [12] = Cytotoxicity against human OVCAR8 cells assessed as growth inhibition after 48 hrs by SRB assay; details: OVCAR-8, 48 h; outline: as §1
# [13] = Cytotoxicity against human OVCAR3 cells assessed as growth inhibition after 48 hrs by SRB assay; details: OVCAR-3, 48 h; outline: as §1
# [14] = tested on: SW-620; assay: Cytotoxicity against human SW620 cells assessed as growth inhibition after 48 hrs by SRB assay; details: SW-620, 48 h
# [15] = tested on: SF-268; assay: Cytotoxicity against human SF268 cells assessed as growth inhibition after 48 hrs by SRB assay; details: SF-268, 48 h; outline: as §1
# [16] = tested on: MOLT-4; assay: Cytotoxicity against human MOLT4 cells assessed as growth inhibition after 48 hrs by SRB assay; details: MOLT-4, 48 h; outline: as §1
# [17] = tested on: TK-10; assay: Cytotoxicity against human TK10 cells assessed as growth inhibition after 48 hrs by SRB assay; details: TK-10, 48 h
# [18] = Cytotoxicity against human OVCAR4 cells assessed as growth inhibition after 48 hrs by SRB assay; details: OVCAR-4, 48 h; outline: as §1
# [19] = tested on: U-251; assay: Cytotoxicity against human U251 cells assessed as growth inhibition after 48 hrs by SRB assay; details: U-251, 48 h
# [20] = tested on: A498; assay: Cytotoxicity against human A498 cells assessed as growth inhibition after 48 hrs by SRB assay; details: A498, 48 h; outline: as §1
# [21] = tested on: SK-OV-3; assay: Cytotoxicity against human SKOV3 cells assessed as growth inhibition after 48 hrs by SRB assay; details: SK-OV-3, 48 h; outline: as §1
# [22] = Cytotoxicity against human PC3 cells assessed as growth inhibition after 48 hrs by SRB assay; details: PC-3, 48 h; outline: as §1
# [23] = tested on: 786-0; assay: Cytotoxicity against human 786-0 cells assessed as growth inhibition after 48 hrs by SRB assay; details: 786-0, 48 h; outline: as §1
# [24] = tested on: BT-549; assay: Cytotoxicity against human BT549 cells assessed as growth inhibition after 48 hrs by SRB assay; details: BT-549, 48 h; outline: as §1
# [25] = tested on: MCF7; assay: Cytotoxicity against human MCF7 cells assessed as growth inhibition after 48 hrs by SRB assay; details: MCF7, 48 h; outline: as §1
# [26] = tested on: RXF 393; assay: Cytotoxicity against human RXF393 cells assessed as growth inhibition after 48 hrs by SRB assay; details: RXF 393, 48 h; outline: as §1
# [27] = tested on: LOX IMVI; assay: Cytotoxicity against human LOXIMVI cells assessed as growth inhibition after 48 hrs by SRB assay; outline: as §1
# [28] = tested on: NCI-H226; assay: Cytotoxicity against human NCI-H226 cells assessed as growth inhibition after 48 hrs by SRB assay; details: NCI-H226, 48 h; outline: as §1
# [29] = tested on: SN12C; assay: Cytotoxicity against human SN12C cells assessed as growth inhibition after 48 hrs by SRB assay; outline: as §1
# [30] = tested on: IGROV-1; assay: Cytotoxicity against human IGROV1 cells assessed as growth inhibition after 48 hrs by SRB assay; details: IGROV-1, 48 h; outline: as §1
# [31] = tested on: CAKI-1; assay: Cytotoxicity against human Caki1 cells assessed as growth inhibition after 48 hrs by SRB assay; details: CAKI-1, 48 h; outline: as §1
# [32] = tested on: SF-539; assay: Cytotoxicity against human SF539 cells assessed as growth inhibition after 48 hrs by SRB assay; details: SF-539, 48 h; outline: as §1
# [33] = tested on: NCI-H460; assay: Cytotoxicity against human NCI-H460 cells assessed as growth inhibition after 48 hrs by SRB assay; details: NCI-H460, 48 h; outline: as §1
# [34] = tested on: SK-MEL-5; assay: Cytotoxicity against human SK-MEL-5 cells assessed as growth inhibition after 48 hrs by SRB assay; details: SK-MEL-5, 48 h; outline: as §1
# [35] = tested on: M14; assay: Cytotoxicity against human M14 cells assessed as growth inhibition after 48 hrs by SRB assay; details: M14, 48 h; outline: as §1
# [36] = tested on: MDA-MB-435; assay: Cytotoxicity against human MDA-MB-435 cells assessed as growth inhibition after 48 hrs by SRB assay; details: MDA-MB-435, 48 h; outline: as §1
# [37] = tested on: KM12; assay: Cytotoxicity against human KM12 cells assessed as growth inhibition after 48 hrs by SRB assay; details: KM12, 48 h; outline: as §1
# [38] = Cytotoxicity against human HCT15 cells assessed as growth inhibition after 48 hrs by SRB assay; details: HCT-15, 48 h; outline: as §1
# [39] = Cytotoxicity against human OVCAR5 cells assessed as growth inhibition after 48 hrs by SRB assay; details: OVCAR-5, 48 h; outline: as §1
# [40] = Cytotoxicity against human UO31 cells assessed as growth inhibition after 48 hrs by SRB assay; details: UO-31, 48 h
# [41] = Cytotoxicity against human NCI-ADR-RES cells assessed as growth inhibition after 48 hrs by SRB assay; outline: as §1
# [42] = Cytotoxicity against human Hs578T cells assessed as growth inhibition after 48 hrs by SRB assay; details: Hs-578T; outline: as §1
# [43] = tested on: HL-60(TB); assay: Cytotoxicity against human HL-60(TB) cells assessed as growth inhibition after 48 hrs by SRB assay; details: HL-60, 48 h
# Outline: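 NCI 60-cell panel, leukemia subpanel. Five-dose screen at 10-fold dilutions from 10−4 to 10−8 M with 48 h drug exposure. GI50 is the molar concentration giving 50% reduction in net cell growth compared with cell numbers on day 0.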
structure (smiles),measurement,setting,value
COc1cc(/C(C#N)=C/c2cc3ccccc3n2Cc2ccc(C#N)cc2)cc(OC)c1OC,GI50,[1],199 nM
same,GI50,[2],265 nM
same,GI50,[3],207 nM
same,GI50,[4],246 nM
same,GI50,[5],39 nM
same,GI50,[6],37 nM
same,GI50,[7],48 nM
same,GI50,[8],294 nM
same,GI50,[9],85 nM
same,GI50,[10],97 nM
same,GI50,[11],58 nM
same,GI50,[12],124 nM
same,GI50,[13],42 nM
same,GI50,[14],48 nM
same,GI50,[15],86 nM
same,GI50,[16],274 nM
same,GI50,[17],20100 nM
same,GI50,[18],672 nM
same,GI50,[19],44 nM
same,GI50,[20],29 nM
same,GI50,[21],87 nM
same,GI50,[22],105 nM
same,GI50,[23],137 nM
same,GI50,[24],109 nM
same,GI50,[25],39 nM
same,GI50,[26],55 nM
same,GI50,[27],90 nM
same,GI50,[28],14500 nM
same,GI50,[29],269 nM
same,GI50,[30],183 nM
same,GI50,[31],35 nM
same,GI50,[32],39 nM
same,GI50,[33],93 nM
same,GI50,[34],60 nM
same,GI50,[35],56 nM
same,GI50,[36],24 nM
same,GI50,[37],47 nM
same,GI50,[38],89 nM
same,GI50,[39],259 nM
same,GI50,[40],201 nM
same,GI50,[41],73 nM
same,GI50,[42],92 nM
same,GI50,[43],31 nM
COc1cc(/C(C#N)=C/c2cc3ccccc3o2)cc(OC)c1OC,GI50,[1],19 nM
same,GI50,[2],10 nM
same,GI50,[3],< 10 nM
same,GI50,[4],< 10 nM
same,GI50,[5],< 10 nM
same,GI50,[6],< 10 nM
same,GI50,[7],< 10 nM
same,GI50,[8],28 nM
same,GI50,[9],< 10 nM
same,GI50,[10],< 10 nM
same,GI50,[11],< 10 nM
same,GI50,[12],< 10 nM
same,GI50,[13],< 10 nM
same,GI50,[14],< 10 nM
same,GI50,[15],247 nM
same,GI50,[16],47 nM
same,GI50,[17],73600 nM
same,GI50,[18],39 nM
same,GI50,[19],< 10 nM
same,GI50,[20],< 10 nM
same,GI50,[21],< 10 nM
same,GI50,[22],< 10 nM
same,GI50,[23],< 10 nM
same,GI50,[24],29 nM
same,GI50,[25],23 nM
same,GI50,[26],< 10 nM
same,GI50,[27],< 10 nM
same,GI50,[28],< 10 nM
same,GI50,[29],< 10 nM
same,GI50,[30],22 nM
same,GI50,[31],< 10 nM
same,GI50,[32],< 10 nM
same,GI50,[33],< 10 nM
same,GI50,[34],< 10 nM
same,GI50,[35],< 10 nM
same,GI50,[36],< 10 nM
same,GI50,[37],< 10 nM
same,GI50,[38],< 10 nM
same,GI50,[39],42 nM
same,GI50,[40],2290 nM
same,GI50,[41],< 10 nM
same,GI50,[42],< 10 nM
same,GI50,[43],< 10 nM
